Experimental data from ChEMBL document CHEMBL5346944, “Development of a 2,4-Diaminothiazole Series for the Treatment of Human African Trypanosomiasis Highlights the Importance of Static-Cidal Screening of Analogues” (J Med Chem, 2023).
Active and inactive are the calls of the source. The rule behind the calls is not given here.

Key:
Trypanosoma brucei [1] = experiment: Antiparasitic activity against bloodstream-stage Trypanosoma brucei measured after 73 hrs by resazurin assay; type: functional, organism-based
[2] = Cmax in NMRI mouse at 10 mg/kg, po by UPLC-MS/MS analysis; type: ADME, organism-based; set-up: dose 10 mg/kg, route po; details: in vivo
Method in brief: (§1)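 Oral gavage at 10 mg kg-1 free base in 10% DMSO/40% PEG400/50% water, 5 mL kg-1, to female NMRI mice (n = 3) or Sprague-Dawley rats. Blood drawn at 5, 15, 30 min and 1, 2, 4, 6, 8 h, mixed with two volumes of water, measured by UPLC-MS/MS. Parameters taken from the mean blood concentration–time curve.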

[3] = Tmax in NMRI mouse at 10 mg/kg, po by UPLC-MS/MS analysis; type: ADME, organism-based; details: in vivo; method in brief: as §1
[4] = AUC in NMRI mouse at 10 mg/kg, po by UPLC-MS/MS analysis; type: ADME, organism-based; set-up: dose 10 mg/kg, route po; details: in vivo; method in brief: as §1
[5] = Cmax in NMRI mouse at 10 mg/kg, ip by UPLC-MS/MS analysis; type: ADME, organism-based; set-up: dose 10 mg/kg, route ip; details: in vivo
Method in brief: (§2)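 Female NMRI or HRN mice (n = 3) given a single IP dose of 10 mg kg-1 free base in 5% DMSO/40% PEG400/55% water or 15% solutol/85% water, 10 mL kg-1. Blood sampled at 5, 15, 30 min and 1, 2, 4, 6, 8 h, diluted with two volumes of water, assayed by UPLC-MS/MS. PK parameters derived from the mean blood concentration–time curve.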

[6] = Tmax in NMRI mouse at 10 mg/kg, ip by UPLC-MS/MS analysis; type: ADME, organism-based; details: in vivo; method in brief: as §2
[7] = AUC in NMRI mouse at 10 mg/kg, […] by UPLC-MS/MS analysis; type: ADME, organism-based; set-up: dose 10 mg/kg; details: in vivo; method in brief: as §2
[8] = Cmax in HRN mouse at 10 mg/kg, ip by UPLC-MS/MS analysis; type: ADME, organism-based; set-up: dose 10 mg/kg, route ip; details: in vivo; method in brief: as §2
[9] = Tmax in HRN mouse at 10 mg/kg, ip by UPLC-MS/MS analysis; type: ADME, organism-based; details: in vivo; method in brief: as §2
[10] = AUC in HRN mouse at 10 mg/kg, […] by UPLC-MS/MS analysis; type: ADME, organism-based; set-up: dose 10 mg/kg; details: in vivo; method in brief: as §2
[11] = system: Trypanosoma brucei brucei; experiment: Antiparasitic activity against Trypanosoma brucei brucei S427 injected in NMRI mouse assessed as cure by measuring reduction in parasitemia at 10 mg/kg, ip twice daily for 4 days by stage I efficacy study; type: functional; set-up: scale not given: the % may be the effect or the level left; details: time 4 day
Method in brief: (§3)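 Female NMRI mice (3–5 per group) infected IP with 1 × 10^4 bloodstream T. b. brucei S427 from cryopreserved stabilate diluted in Hanks' balanced salt solution with glucose. Dosed IP twice daily, days 3–6, in 5% DMSO/40% PEG400/55% water, 10 mL kg-1, prepared fresh daily. Parasitemia followed to day 30; untreated control group of three mice.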

[12] = system: Trypanosoma brucei brucei; experiment: Antiparasitic activity against Trypanosoma brucei brucei S427 injected in NMRI mouse assessed as cure by measuring reduction in parasitemia at 10 mg/kg, ip twice daily for 4 days measured upto 30 days by stage I efficacy study; type: functional, organism-based; details: time 4.0 day; method in brief: as §3
[13] = Permeability across blood brain barrier in NMRI mouse stage 2 CNS model; type: ADME; details: read-out: BBR
Method in brief: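 Female NMRI mice (n = 3) received a 10 mg kg-1 IV bolus in 15% solutol. At 30 min, under terminal isoflurane anesthesia, blood was taken by cardiac puncture and the brain removed. Both were quantified by UPLC-MS/MS; brain (ng g-1) divided by blood (ng mL-1) per mouse gives the brain:blood ratio.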

[14] = Fraction unbound in NMRI mouse brain stage 2 CNS model; type: ADME
[15] = Metabolic stability in CD1 mouse liver microsomes assessed as intrinsic clearance by UPLC-MS/MS analysis; type: ADME
Method in brief: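 Compound at 0.5 μM incubated with female CD1 mouse liver microsomes (0.5 mg mL-1, 50 mM potassium phosphate pH 7.4). Reaction started with excess NADPH. Aliquots taken at 0, 3, 6, 9, 15, 30 min and quenched in acetonitrile with internal standard, then analysed by UPLC-MS/MS.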

[16] = Fraction unbound in NMRI mouse; type: ADME
[17] = Drug metabolism in mouse liver microsomes assessed as retention time of 4-hydroxycyclohexyl metabolite at 0.5 to 5 uM for 60 mins by LC-MS analysis; type: ADME, Microsome; details: 1 h, dose 0.5-5 µM
Method in brief: (§4)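 Mouse liver microsomes incubated with compound at 0.5 and 5 μM for 60 min. Oxidized metabolites (m/z 354) detected and their retention times recorded by LC–MS.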

[18] = Drug metabolism in mouse liver microsomes assessed as retention time of 3-hydroxycyclohexyl metabolite at 0.5 to 5 uM for 60 mins by LC-MS analysis; type: ADME, Microsome; details: 1 h, dose 0.5-5 µM; method in brief: as §4
Trypanosoma brucei [19] = experiment: Antiparasitic activity against bloodstream-form Trypanosoma brucei in presence of 5% Co2 incubated for 69 hrs followed by resazurin addition further incubated for 4 hrs; type: functional, organism-based
[20] = Antiproliferative activity against human MRC5 cells in presence of 5% Co2 incubated for 69 hrs followed by resazurin addition further incubated for 4 hrs; type: toxicity, cell-based
[21] = Selectivity index, ratio of EC50 for human MRC-5 cells to EC50 for bloodstream-form Trypanosoma brucei; type: toxicity; details: read-out: Selectivity Index
Trypanosoma brucei [22] = experiment: Antiparasitic activity against bloodstream-form Trypanosoma brucei assessed as cidal in presence of 5% Co2 at > 5.6 uM incubated for 24 hrs by static-cidal assay; type: functional, organism-based
Trypanosoma brucei [23] = experiment: Antiparasitic activity against bloodstream-form Trypanosoma brucei assessed as static in presence of 5% Co2 at < 5.6 uM incubated for 24 hrs by static-cidal assay; type: functional, organism-based
[24] = Toxicity in mouse assessed as tolerability at 20 mg/kg, ip; type: organism-based; details: in vivo

## Nc1nc(NC2CCCCC2)sc1C(=O)c1c(F)cccc1F
Trypanosoma brucei [1]
  EC50: 110 nM
[2]
  Cmax: 33 ng/mL
[3]
  Tmax: 30 min
[4]
  AUC: 5.7 µg·h/mL
[5]
  Cmax: 830 ng/mL
[6]
  Tmax: 15 min
[7]
  AUC: 66 µg·h/mL
[8]
  Cmax: 3800 ng/mL
[9]
  Tmax: 30 min
[10]
  AUC: 1000 µg·h/mL
[11]
  Activity: 100%
[12]
  Activity: Active
[13]
  Kp: 3.3
[14]
  fraction unbound: 0.006
[15]
  CLH: 15 mL/min/g
[16]
  fraction unbound: 0.0063
[17]
  Retention_time: 3.43 min
[18]
  Retention_time: 3.86 min
Trypanosoma brucei [19]
  EC50: 110 nM
[20]
  EC50 at 69 h: 1200 nM
[21]
  selectivity ratio: 11
Trypanosoma brucei [22]
  Activity: Active
Trypanosoma brucei [23]
  Activity: Active
[24]
  Activity: Toxic
